Data as given in ChEMBL document CHEMBL2412952, “2-Substituted 4-hydroxybutanamides as potential inhibitors of γ-aminobutyric acid transporters mGAT1-mGAT4: synthesis and biological evaluation” (Bioorg Med Chem, 2013).
The source made the active and inactive calls.

What was measured:
Mus musculus [1] = assay: Neurotoxicity in albino Swiss CD-1 mouse assessed as motor impairment at 30 mg/kg, ip after 30 mins by rotarod test; assay type: toxicity, organism-based; design: dose 30 mg/kg, route intraperitoneal; settings: in vivo, 0.5 h
Procedure, shortened: (§1)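 CD-1 mice trained 3 days on a 2 cm rotarod at 18 rpm, then tested ≥24 h later, 30 min after ip dosing, at 6, 18 and 24 rpm. Failure to stay on for 1 min counted as impairment (fallers/tested; Fisher's exact); mean time on rod also recorded (ANOVA/Dunnett); 8 mice per group.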

Mus musculus [2] = assay: Neurotoxicity in albino Swiss CD-1 mouse assessed as mean time spent on the rotarod with 24 rpm at 30 mg/kg, ip after 30 mins by rotarod test (reference value: 60.0 +/- 0.0 seconds); assay type: toxicity, organism-based; design: dose 30 mg/kg, route intraperitoneal; settings: in vivo, 0.5 h; procedure, shortened: as §1
Mus musculus [3] = assay: Neurotoxicity in albino Swiss CD-1 mouse assessed as mean time spent on the rotarod with 18 rpm at 30 mg/kg, ip after 30 mins by rotarod test (reference value: 60.0 +/- 0.0 seconds); assay type: toxicity, organism-based; design: dose 30 mg/kg, route intraperitoneal; settings: in vivo, 0.5 h; procedure, shortened: as §1
Mus musculus [4] = assay: Neurotoxicity in albino Swiss CD-1 mouse assessed as mean time spent on the rotarod with 6 rpm at 30 mg/kg, ip after 30 mins by rotarod test (reference value: 60.0 +/- 0.0 seconds); assay type: toxicity, organism-based; design: dose 30 mg/kg, route intraperitoneal; settings: in vivo, 0.5 h; procedure, shortened: as §1
Mus musculus [5] = assay: Antinociceptive activity against formalin-induced inflammatory pain in albino Swiss CD-1 mouse assessed as duration of licking response at 30 mg/kg, ip administered 30 mins prior to formalin challenge measured for 15 to 30 mins (reference value: 111.6 +/- 17.1 seconds); assay type: functional; settings: route intraperitoneal
Procedure, shortened: (§2)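 Male CD-1 mice, 18–25 g, 6–12 per dose; compound suspended in 0.5% methylcellulose, given ip 30 min before 20 µl of 5% formalin intraplantar into right hind paw. Time spent licking the injected paw scored blind at 0–5 min and 15–30 min. Reduction versus vehicle-treated mice; ED50 by log-probit; mean ± SEM, ANOVA/Dunnett or t-test.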

Mus musculus [6] = assay: Antinociceptive activity against formalin-induced inflammatory pain in albino Swiss CD-1 mouse assessed as duration of licking response at 15 mg/kg, ip administered 30 mins prior to formalin challenge measured for 15 to 30 mins (reference value: 111.6 +/- 17.1 seconds); assay type: functional; settings: route intraperitoneal; procedure, shortened: as §2
Mus musculus [7] = assay: Antinociceptive activity against formalin-induced inflammatory pain in albino Swiss CD-1 mouse assessed as duration of licking response at 7.5 mg/kg, ip administered 30 mins prior to formalin challenge measured for 15 to 30 mins (reference value: 111.6 +/- 17.1 seconds); assay type: functional; settings: route intraperitoneal; procedure, shortened: as §2
Mus musculus [8] = assay: Antinociceptive activity against formalin-induced inflammatory pain in albino Swiss CD-1 mouse assessed as duration of licking response at 30 mg/kg, ip administered 30 mins prior to formalin challenge measured up to 5 mins (reference value: 55.4 +/- 6.6 seconds); assay type: functional; settings: route intraperitoneal; procedure, shortened: as §2
Mus musculus [9] = assay: Antinociceptive activity against formalin-induced inflammatory pain in albino Swiss CD-1 mouse assessed as duration of licking response at 15 mg/kg, ip administered 30 mins prior to formalin challenge measured up to 5 mins (reference value: 55.4 +/- 6.6 seconds); assay type: functional; settings: route intraperitoneal; procedure, shortened: as §2
Mus musculus [10] = assay: Antinociceptive activity against formalin-induced inflammatory pain in albino Swiss CD-1 mouse assessed as duration of licking response at 7.5 mg/kg, ip administered 30 mins prior to formalin challenge measured up to 5 mins (reference value: 55.4 +/- 6.6 seconds); assay type: functional; settings: route intraperitoneal; procedure, shortened: as §2
Mus musculus [11] = assay: Analgesic activity in ip dosed albino Swiss CD-1 mouse assessed as reduction in formalin-induced inflammatory pain administered 30 mins prior to formalin challenge measured for 15 to 30 mins; assay type: functional; settings: albino Swiss CD-1, ip; procedure, shortened: as §2
Mus musculus [12] = assay: Analgesic activity in albino Swiss CD-1 mouse assessed as reduction in formalin-induced inflammatory pain at 30 mg/kg, ip administered 30 mins prior to formalin challenge measured for 15 to 30 mins relative to control; assay type: functional; design: scale not given: the % may be the effect or the level left; settings: route intraperitoneal; procedure, shortened: as §2
Mus musculus [13] = assay: Analgesic activity in albino Swiss CD-1 mouse assessed as reduction in formalin-induced inflammatory pain at 15 mg/kg, ip administered 30 mins prior to formalin challenge measured for 15 to 30 mins relative to control; assay type: functional; design: scale not given: the % may be the effect or the level left; settings: route intraperitoneal; procedure, shortened: as §2
Mus musculus [14] = assay: Analgesic activity in albino Swiss CD-1 mouse assessed as reduction in formalin-induced inflammatory pain at 15 mg/kg, ip administered 30 mins prior to formalin challenge measured up to 5 mins relative to control; assay type: functional; design: scale not given: the % may be the effect or the level left; procedure, shortened: as §2
Mus musculus [15] = assay: Analgesic activity in albino Swiss CD-1 mouse assessed as reduction in formalin-induced inflammatory pain at 7.5 mg/kg, ip administered 30 mins prior to formalin challenge measured up to 5 mins relative to control; assay type: functional; design: scale not given: the % may be the effect or the level left; procedure, shortened: as §2
Mus musculus [16] = assay: Analgesic activity in albino Swiss CD-1 mouse assessed as reduction in formalin-induced inflammatory pain at 30 mg/kg, ip administered 30 mins prior to formalin challenge measured up to 5 mins relative to control; assay type: functional; design: scale not given: the % may be the effect or the level left; procedure, shortened: as §2
Mus musculus [17] = assay: Analgesic activity in ip dosed albino Swiss CD-1 mouse assessed as reduction in formalin-induced inflammatory pain administered 30 mins prior to formalin challenge measured up to 5 mins; assay type: functional; settings: albino Swiss CD-1, ip; procedure, shortened: as §2
Mus musculus [18] = assay: Analgesic activity in albino Swiss CD-1 mouse assessed as reduction in formalin-induced inflammatory pain at 7.5 mg/kg, ip administered 30 mins prior to formalin challenge measured for 15 to 30 mins relative to control; assay type: functional; design: scale not given: the % may be the effect or the level left; settings: route intraperitoneal; procedure, shortened: as §2
Mus musculus [19] = assay: Analgesic effect in albino Swiss CD-1 mouse assessed as inhibition of acetic acid-induced writhing at 30 mg/kg, ip administered 30 mins prior to acetic acid challenge measured for 30 mins relative to control; assay type: functional; design: scale not given: the % may be the effect or the level left; settings: route intraperitoneal
Procedure, shortened: (§3)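 Male CD-1 mice (18–25 g), habituated 30 min in beakers, dosed ip (0.5% methylcellulose, 10 ml/kg) 30 min before ip 0.9% acetic acid in saline (10 ml/kg). Writhes counted for 30 min by blinded observers. Effect is % reduction versus vehicle group; ED50 by log-probit; mean ± SEM.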

[20] = Inhibition of mouse GAT4-mediated [3H]GABA uptake stably transfected in HEK293 cells; assay type: cell-based
[21] = molecular target: T1, Sodium- and chloride-dependent GABA transporter 1 (Mus musculus, UniProt P31648); assay: Binding affinity to mouse GAT1 stably transfected in HEK293 cells by NO-711 binding assay; assay type: cell-based
[22] = molecular target: T1, Sodium- and chloride-dependent GABA transporter 1; assay: Inhibition of mouse GAT1-mediated [3H]GABA uptake stably transfected in HEK293 cells; assay type: cell-based
Mus musculus [23] = assay: Antinociceptive activity in albino Swiss CD-1 mouse assessed as prolongation of latency time at 30 mg/kg, ip administered 30 mins prior to test by hot plate test; assay type: functional, organism-based; design: dose 30 mg/kg
Procedure, shortened: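 Male CD-1 mice given compound ip in 0.5% methylcellulose 30 min before placement on a plate held at 55–56 °C. Latency to hind-paw licking or jumping timed, 30 s cut-off. Compared with vehicle by ANOVA.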

Mus musculus [24] = assay: Antinociceptive activity against formalin-induced inflammatory pain in albino Swiss CD-1 mouse assessed as duration of licking response at 30 mg/kg, ip administered 30 mins prior to formalin challenge measured for 15 to 30 mins (reference value: 78.8 +/- 15.9 seconds); assay type: functional; settings: route intraperitoneal; procedure, shortened: as §2
Mus musculus [25] = assay: Antinociceptive activity against formalin-induced inflammatory pain in albino Swiss CD-1 mouse assessed as duration of licking response at 30 mg/kg, ip administered 30 mins prior to formalin challenge measured up to 5 mins (reference value: 34.8 +/- 9.4 seconds); assay type: functional; settings: route intraperitoneal; procedure, shortened: as §2
Mus musculus [26] = assay: Analgesic effect in ip dosed albino Swiss CD-1 mouse assessed as inhibition of acetic acid-induced writhing administered 30 mins prior to acetic acid challenge measured for 30 mins; assay type: functional; settings: albino Swiss CD-1, ip; procedure, shortened: as §3
Mus musculus [27] = assay: Analgesic effect in albino Swiss CD-1 mouse assessed as inhibition of acetic acid-induced writhing at 7.5 mg/kg, ip administered 30 mins prior to acetic acid challenge measured for 30 mins relative to control; assay type: functional; design: scale not given: the % may be the effect or the level left; settings: route intraperitoneal; procedure, shortened: as §3
Mus musculus [28] = assay: Analgesic effect in albino Swiss CD-1 mouse assessed as inhibition of acetic acid-induced writhing at 3.75 mg/kg, ip administered 30 mins prior to acetic acid challenge measured for 30 mins relative to control; assay type: functional; design: scale not given: the % may be the effect or the level left; settings: route intraperitoneal; procedure, shortened: as §3
Mus musculus [29] = assay: Analgesic effect in albino Swiss CD-1 mouse assessed as inhibition of acetic acid-induced writhing at 15 mg/kg, ip administered 30 mins prior to acetic acid challenge measured for 30 mins relative to control; assay type: functional; design: scale not given: the % may be the effect or the level left; settings: route intraperitoneal; procedure, shortened: as §3
Mus musculus [30] = assay: Analgesic effect in albino Swiss CD-1 mouse assessed as inhibition of acetic acid-induced writhing at 20 mg/kg, ip administered 30 mins prior to acetic acid challenge measured for 30 mins relative to control; assay type: functional; design: scale not given: the % may be the effect or the level left; settings: route intraperitoneal; procedure, shortened: as §3

IC50 [20] [µM] | Ki [21] [µM] | IC50 [22] [µM] | Structure (SMILES) | Activity (Mus musculus [1]) | Time (Mus musculus [2]) [s] | Time (Mus musculus [3]) [s] | Time (Mus musculus [4]) [s] | Time (Mus musculus [5]) [s] | Time (Mus musculus [6]) [s] | Time (Mus musculus [7]) [s] | Time (Mus musculus [8]) [s] | Time (Mus musculus [9]) [s] | Time (Mus musculus [10]) [s] | Activity (Mus musculus [12]) [%] | Activity (Mus musculus [13]) [%] | Activity (Mus musculus [18]) [%] | Activity (Mus musculus [19]) [%] | Activity (Mus musculus [23]) | Activity (Mus musculus [16]) | ED50 (Mus musculus [26]) [mg/kg] | also measured
33.1 | 9.12 | 14.8 | O=C(NCc1ccccc1)C(CCO)N1CCC(=C(c2ccccc2)c2ccccc2)CC1 (centres undefined) | Non-toxic | 60 | 60 | 60 | 16.3 | 39.6 | 75.1 | 27.7 | 31 | 39 | 85.4 | 64.5 | 32.7 | 29.8 | inactive |  |  | ED50 (Mus musculus [11]): 11.1 mg/kg; Activity (Mus musculus [14]; route intraperitoneal): 44%; Activity (Mus musculus [15]; route intraperitoneal): 29.6%; Activity (Mus musculus [16]; route intraperitoneal): 50%; ED50 (Mus musculus [17]): 27.1 mg/kg
 |  |  | COc1ccc(C(OCCN2CCC[C@H](C(=O)O)C2)(c2ccc(OC)cc2)c2ccc(OC)cc2)cc1 |  | 59 | 56.3 | 59.6 |  |  |  |  |  |  | 39.5 |  |  |  | inactive | inactive | 7.1 | Time (Mus musculus [24]): 47.7 s; Time (Mus musculus [25]): 35.6 s; Activity (Mus musculus [27]): 62.7%; Activity (Mus musculus [28]): 23.3%; Activity (Mus musculus [29]): 70.5%
26.3 | 11.5 | 9.77 | O=C(NCc1ccc(F)cc1)C(CCO)N1CCC(=C(c2ccccc2)c2ccccc2)CC1 (centres undefined) | Non-toxic | 60 | 60 | 60 | 24 | 17.8 | 30.9 | 58.1 | 50.4 | 59.9 | 78.5 | 84.1 | 72.3 | 79.4 | inactive | inactive | 18.1 | Activity (Mus musculus [14]): inactive; Activity (Mus musculus [15]): inactive; Activity (Mus musculus [30]): 69.9%; Activity (Mus musculus [29]): 28.9%
